The list is not random: actives were taken first. Their share in the collection is about 2.3%.
TAAR1 antag – human TAAR1 antagonism | Q96RJ0 | CHO RD-HGA16 TAAR1, Fluo-8 calcium fluorescence, antagonist | inhibition, % at 3 µM | 360,000 compounds, 1.5% hits | AID 624466;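 active means inhibition above a per-plate cutoff, the mean inhibition of test compounds on that plate plus 3 SD, cut at about 49% in these data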;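 further: 0% = DMSO plus EC80 beta-PEA response and 100% = DMSO alone without agonist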
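Test system: RD-HGA16 CHO cells with stable hTAAR1 and Gα16 / Probe or stimulus: EC80 β-phenethylamine stimulus / Times: seeding 17-24 h prior, 75-min 37 °C, 30-min RT dye loading / Detection: Fluo-8 calcium-sensitive fluorescence / Read-out basis: % inhibition scaled between DMSO and EC80 PEA controls / Repeats: singlicate, one well per test compound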
V1aR counter – counter-screen for oxytocin receptor agonists: human V1a receptor agonists | CHO-V1R cells, Fluo-8 calcium fluorescence, agonist mode; 0% DMSO, 100% 3 nM vasopressin | activation, % at 3 µM | 320,000 compounds, 0.25% hits;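 active means activation above the mean activation of all tested compounds plus 3 SD, per screening run, cut at about 20% in these data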;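 further: signal is peak over basal fluorescence ratio across a 100 second FLIPR read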
Target sequence (P37288 whole entry, looked up): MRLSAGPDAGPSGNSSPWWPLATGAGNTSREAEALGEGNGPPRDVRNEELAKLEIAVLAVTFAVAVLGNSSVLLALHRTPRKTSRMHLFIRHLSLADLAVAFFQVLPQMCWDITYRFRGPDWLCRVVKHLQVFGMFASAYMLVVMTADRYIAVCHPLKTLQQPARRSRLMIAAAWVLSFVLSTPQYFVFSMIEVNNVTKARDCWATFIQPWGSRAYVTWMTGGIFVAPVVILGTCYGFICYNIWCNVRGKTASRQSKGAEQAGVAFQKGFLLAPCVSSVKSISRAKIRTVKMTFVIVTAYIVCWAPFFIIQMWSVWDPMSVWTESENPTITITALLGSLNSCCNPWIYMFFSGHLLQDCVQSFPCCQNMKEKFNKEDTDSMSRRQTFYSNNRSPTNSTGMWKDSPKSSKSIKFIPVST
OXTR ag – activates the human oxytocin receptor; 320,000 compounds, 0.32% hits; CHO-OTR cells, Fluo-8 calcium fluorescence; normalized: DMSO 0%, oxytocin 100%; AID 2435; activation, % at 3 µM; P30559;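 active means activation above the mean of all tested compounds plus 3 SD, cutoff set per screening run, cut at about 20% in these data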;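 further: peak over basal fluorescence ratio from a 100 s FLIPR kinetic read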
TAAR1 ag – agonists of human TAAR1; AID 624467; Q96RJ0; CHO RD-HGA16 TAAR1, Fluo-8 calcium fluorescence; vehicle wells 0%, saturating PEA agonist 100%; activation, % at 3 µM; 360,000 compounds, 0.99% hits;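 active means activation above the mean activation of all test compounds in the run plus 3 SD, cut at about 38% in these data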
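Test system: RD-HGA16 (CHO) cells co-expressing Gα16 and hTAAR1 | Doses: Single dose, 3 µM | Schedule: 17-24 h seeding, 75 min 37 °C dye, 30 min RT | Evaluation: % activation from peak over basal fluorescence ratio, DMSO-to-PEA scaled | Technique: Kinetic Fluo-8 calcium fluorescence | Benchmarks: Low control DMSO, high control PEA (EC100)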
OXTR potentiator – human OXTR potentiation. CHO-OTR cells, Fluo-8 calcium fluorescence, potentiator mode; 0% = oxytocin EC15, 100% = EC100. activation, % at 3 µM. 320,000 compounds, 0.061% hits. AID 2445;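 active means activation above that plate's cutoff, the mean activation of tested compounds plus 3 SD, cut at about 6.6% in these data, passing the limit was not always enough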;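 further: 100% uses oxytocin at 75 nM as the full agonist control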
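Replication – single well per compound, singlicate · Assay system – CHO cell line stably expressing human OTR · Timing – 6 min pre-incubation, 100 s read · Measure – normalized max/min fluorescence ratio, % activation · Doses – 3.0 µM, one dose · Detection – Fluo-8 calcium dye fluorescence · Probe or stimulus – oxytocin near EC15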
TAAR1 nonsel count – nonselective antagonist in TAAR1 antagonist counter-screen | shares compounds with TAAR1 antag | counterscreen cell line, calcium fluorescence, antagonist mode | inhibition, % at 3 µM | 2,400 compounds, 77% hits | AID 651780; in the data active means inhibition above about 22%;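 further: CHO-Ga16 host cells stimulated with ATP at an EC80 level; 0% = agonist EC80 plus vehicle and 100% = vehicle without agonist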
TAAR1 ant conf – confirmation of human TAAR1 antagonists; shares compounds with TAAR1 antag; TAAR1-expressing cells, fluorescence antagonist read-out; 2,400 compounds, 40% hits; AID 651785; inhibition, % at 3 µM; in the data active means inhibition above about 49%;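 further: CHO-Ga16 host cells challenged with agonist PEA near its EC80; 0% = agonist at EC80 plus vehicle and 100% = vehicle with no agonist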
Ga16 nonsel ag – counter-screen for TAAR1 antagonists: nonselective Ga16 agonists | shares compounds with TAAR1 antag | Ga16-expressing cells, calcium fluorescence, agonist counterscreen | activation, % at 3 µM | 2,400 compounds, 18% hits | AID 651953; in the data active means activation above about 12%;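 further: 0% = vehicle wells and 100% = saturating stimulus response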
TAAR1 ag counter – activates human TAAR1 in antagonist counter-screen | shares compounds with TAAR1 antag | hTAAR1 cell line, fluorescence activation, agonist mode | activation, % at 3 µM | 2,400 compounds, 2% hits | AID 651955; in the data active means activation above about 37%;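 further: CHO cells stably expressing TAAR1 with calcium dye readout; 0% = DMSO vehicle and 100% = full agonist response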
An asterisk follows results filed as active; · = no result given.

SMILES	TAAR1 antag	V1aR counter	OXTR ag	TAAR1 ag	OXTR potentiator	TAAR1 nonsel count	TAAR1 ant conf	Ga16 nonsel ag	TAAR1 ag counter
COC(=O)c1ccc(Cn2nnc3c(=O)[nH]c(C4CCN(S(=O)(=O)c5cc(C)ccc5C)CC4)nc32)cc1	-33	0	-1	-2	-11	·	·	·	·
Cc1ccc(-c2nc(C(=O)NCC3CCCO3)cc3c2[nH]c2ccccc23)cc1 (centres undefined)	76*	0	-1	4	-2	35*	55*	5	1
CCOC(=O)C1=CN(Cc2cccc(-c3ccc(Cl)nc3)c2)S(=O)(=O)N(C)C1C (centres undefined)	63*	·	·	5	·	11	22	2	4
CC1=NOC(=O)/C1=C\c1ccc(-c2ccc(Cl)cc2Cl)o1	53*	·	·	14	·	79*	72*	29*	25
CC1(C)C(=O)Nc2ccccc2N1C(=O)COC(=O)c1cccc(O)c1	31	0	2	14	-7	·	·	·	·
Cc1ccc(C)c(OCCC(=O)OCC(=O)NCCNC(=O)COC(=O)CCOc2cc(C)ccc2C)c1	87*	9	3	20	-15	48*	68*	16*	18
COCCN(CCOC)Cc1cc(=O)oc2cc(OC)ccc12	-10	·	·	2	·	·	·	·	·
CC(C)(C)c1ccc(SC2=C[C@@]3(O)CC[C@@H](O)[C@@](Sc4ccc(C(C)(C)C)cc4)(C2=O)[C@H]3O)cc1	73*	·	·	4	·	33*	40	2	-2
COc1ccc2[nH]c(=O)c(CN(Cc3nnnn3Cc3ccco3)C3CCCCC3)cc2c1	67*	-1	-1	25	-17	28*	51*	12*	18
CC(=O)[C@H]1CC[C@@H](c2ccccc2)N(S(=O)(=O)c2ccc(C)cc2)C1	6	·	·	-1	·	·	·	·	·
CC(NC(=O)c1cc(-c2ccccn2)nc2ccc(Cl)cc12)C1CCCO1 (centres undefined)	7	0	0	4	-14	·	·	·	·
CCn1c(=NC(=O)c2cccc(N3C(=O)CCC3=O)c2)sc2c(C)ccc(OC)c21	60*	0	-1	12	-1	30*	47	6	6
C/C(=N\NC(=O)c1ccc(O)cc1)c1ccc(N2CCOCC2)cc1	19	0	1	2	4	·	·	·	·
NC(N)=N/N=C(\N=Nc1ccccc1)c1cccc2cccnc12	-17	·	·	1	·	·	·	·	·
O=C(Nc1cccc(/C=C/c2ccccn2)c1)c1ccc(-n2cncn2)c([N+](=O)[O-])c1	73*	8	1	21	-7	40*	61*	14*	13
O=C1N[C@@H](c2ccccc2)COC(=O)[C@H](Cc2ccc(F)cc2)CC/C=C/C[C@@H]1CC(=O)N(CCO)Cc1ccccc1	43	1	1	7	-8	·	·	·	·
CCCNC(=O)CS(=O)(=O)Cc1nc(-c2cccc(OC)c2)oc1C	-11	4	0	0	1	·	·	·	·
Cc1ccc(/C=C(/NC(=O)c2ccccc2)C(=O)NCCc2c[nH]c3ccccc23)o1	58*	1	-1	17	-16	25*	42	8	8
COc1ccc(C2c3[nH]c4ccccc4c3C[C@H]3C(=O)N(CCCO)CC(=O)N23)cc1OC (some centres undefined)	-2	0	-1	3	0	·	·	·	·
CCCCN(CC)C(=S)Nc1ccc2nc(N3CCN(C)CC3)cc(C)c2c1	-20	0	2	2	-1	·	·	·	·
O=C(NCc1cc([N+](=O)[O-])ccc1O)c1cc(-c2ccncc2)nc2ccccc12	67*	3	3	19	-13	32*	56*	11	8
Cc1cccc(/C=C/C(=O)c2ccc([N+](=O)[O-])o2)c1	33	2	-2	37	6	·	·	·	·
Cc1ncc(CO)c2c1Oc1nc(-c3ccccc3)nc(SCC(=O)N(C)c3ccccc3)c1C2	62*	3	1	8	-13	27*	46	6	7
COC(=O)c1ccc(C)c(NC(=O)CSc2nnc3ccccn23)c1	87*	0	0	-2	3	3	0	0	10
CCOc1ccccc1NC(=O)CCCc1ccc(OC)c(C)c1	11	-1	-1	2	-20	·	·	·	·
COc1ccc(/C=N/NC(=O)c2cccc(NC(=O)c3ccccc3Cl)c2)cc1OC	37	0	0	6	-14	·	·	·	·
CCCCc1c(-c2ccccc2OC)ncn1Cc1ccc(F)c(F)c1	7	·	·	1	·	·	·	·	·
O=C(Nc1ccccc1Oc1cccnc1)C1CCCN(C/C=C/c2ccccc2)C1 (centres undefined)	-2	·	·	-1	·	·	·	·	·
COC(=O)c1ccc(CN2CCC(CO)(Cc3ccccc3Cl)CC2)cc1	23	2	2	2	-24	·	·	·	·
